The values that follow come from ChEMBL document CHEMBL3739290, “Thioxo-dihydroquinazolin-one Compounds as Novel Inhibitors of Myeloperoxidase” (ACS Med Chem Lett, 2015).

Active and inactive are the calls of the source. The rule behind the calls is not given here.

One data set deals with T1, Myeloperoxidase (Homo sapiens, UniProt P05164).
T1 sequence (P05164 whole entry): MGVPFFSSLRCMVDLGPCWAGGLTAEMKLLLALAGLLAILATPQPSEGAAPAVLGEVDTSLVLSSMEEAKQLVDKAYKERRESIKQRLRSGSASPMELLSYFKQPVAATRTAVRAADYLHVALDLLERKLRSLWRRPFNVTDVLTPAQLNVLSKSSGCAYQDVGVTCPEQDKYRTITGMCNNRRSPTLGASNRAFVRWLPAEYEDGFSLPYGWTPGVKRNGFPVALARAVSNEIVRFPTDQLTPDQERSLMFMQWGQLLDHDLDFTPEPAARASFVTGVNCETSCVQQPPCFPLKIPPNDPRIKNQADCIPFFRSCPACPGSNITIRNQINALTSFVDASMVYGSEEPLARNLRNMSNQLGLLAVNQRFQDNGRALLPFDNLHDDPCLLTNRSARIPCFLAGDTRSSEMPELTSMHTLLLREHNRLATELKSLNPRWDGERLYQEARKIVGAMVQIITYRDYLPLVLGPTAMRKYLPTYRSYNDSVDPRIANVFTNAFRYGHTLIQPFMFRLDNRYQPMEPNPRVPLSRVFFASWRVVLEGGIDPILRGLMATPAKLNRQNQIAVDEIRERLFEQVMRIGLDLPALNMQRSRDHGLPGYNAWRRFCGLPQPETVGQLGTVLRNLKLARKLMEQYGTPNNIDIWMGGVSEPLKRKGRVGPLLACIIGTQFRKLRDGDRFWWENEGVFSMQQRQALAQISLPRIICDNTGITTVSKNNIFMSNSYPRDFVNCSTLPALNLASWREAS
The experiment in a line: Inhibition of human recombinant myeloperoxidase by amplex red assay.

Data set [1] concerns the target T2, Xanthine dehydrogenase/oxidase (Homo sapiens, UniProt P47989). The data set is described as follows: Inhibition of xanthine oxidase (unknown origin) assessed as superoxide generation measured for 20 mins by luminescence analysis using 50 uM xanthine as a substrate. A digest of the protocol:
(§1)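 Xanthine/xanthine oxidase served as the oxidant source to check for assay interference. The buffer and pH matched the MPO Amplex Red assay. Inhibitors were tested over a range up to 100 μM.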

For data set [2], the target named is T2, Xanthine dehydrogenase/oxidase. The data set is described as follows: Inhibition of xanthine oxidase (unknown origin) assessed as superoxide generation upto 100 uM measured for 20 mins by luminescence analysis using 50 uM xanthine as a substrate. To be noted: read-out: Imax. The gist of the method: as §1
Data set [3] in a line: Solubility of compound in water by nephelometry. In kind it is physicochemical.
The test system of another data set is Armoracia rusticana. The data set is described as follows: Inhibition of horseradish peroxidase by amplex red assay. The gist of the method: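 Interference counter-screen: the Amplex Red peroxidase assay was run with HRP (20 nM) in place of human MPO, across a range of compound concentrations. Points are the mean ± SEM of three determinations.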
The target in data set [4] is T3, Myeloperoxidase (Homo sapiens) (UniProt P05164).
T3 sequence (whole entry): T1 sequence (P05164 whole entry)
The conditions noted are these: 100 uM.

The target of data set [5] is T3, Myeloperoxidase (Homo sapiens). The conditions noted are these: 6 uM.

T2 sequence (P47989 whole entry): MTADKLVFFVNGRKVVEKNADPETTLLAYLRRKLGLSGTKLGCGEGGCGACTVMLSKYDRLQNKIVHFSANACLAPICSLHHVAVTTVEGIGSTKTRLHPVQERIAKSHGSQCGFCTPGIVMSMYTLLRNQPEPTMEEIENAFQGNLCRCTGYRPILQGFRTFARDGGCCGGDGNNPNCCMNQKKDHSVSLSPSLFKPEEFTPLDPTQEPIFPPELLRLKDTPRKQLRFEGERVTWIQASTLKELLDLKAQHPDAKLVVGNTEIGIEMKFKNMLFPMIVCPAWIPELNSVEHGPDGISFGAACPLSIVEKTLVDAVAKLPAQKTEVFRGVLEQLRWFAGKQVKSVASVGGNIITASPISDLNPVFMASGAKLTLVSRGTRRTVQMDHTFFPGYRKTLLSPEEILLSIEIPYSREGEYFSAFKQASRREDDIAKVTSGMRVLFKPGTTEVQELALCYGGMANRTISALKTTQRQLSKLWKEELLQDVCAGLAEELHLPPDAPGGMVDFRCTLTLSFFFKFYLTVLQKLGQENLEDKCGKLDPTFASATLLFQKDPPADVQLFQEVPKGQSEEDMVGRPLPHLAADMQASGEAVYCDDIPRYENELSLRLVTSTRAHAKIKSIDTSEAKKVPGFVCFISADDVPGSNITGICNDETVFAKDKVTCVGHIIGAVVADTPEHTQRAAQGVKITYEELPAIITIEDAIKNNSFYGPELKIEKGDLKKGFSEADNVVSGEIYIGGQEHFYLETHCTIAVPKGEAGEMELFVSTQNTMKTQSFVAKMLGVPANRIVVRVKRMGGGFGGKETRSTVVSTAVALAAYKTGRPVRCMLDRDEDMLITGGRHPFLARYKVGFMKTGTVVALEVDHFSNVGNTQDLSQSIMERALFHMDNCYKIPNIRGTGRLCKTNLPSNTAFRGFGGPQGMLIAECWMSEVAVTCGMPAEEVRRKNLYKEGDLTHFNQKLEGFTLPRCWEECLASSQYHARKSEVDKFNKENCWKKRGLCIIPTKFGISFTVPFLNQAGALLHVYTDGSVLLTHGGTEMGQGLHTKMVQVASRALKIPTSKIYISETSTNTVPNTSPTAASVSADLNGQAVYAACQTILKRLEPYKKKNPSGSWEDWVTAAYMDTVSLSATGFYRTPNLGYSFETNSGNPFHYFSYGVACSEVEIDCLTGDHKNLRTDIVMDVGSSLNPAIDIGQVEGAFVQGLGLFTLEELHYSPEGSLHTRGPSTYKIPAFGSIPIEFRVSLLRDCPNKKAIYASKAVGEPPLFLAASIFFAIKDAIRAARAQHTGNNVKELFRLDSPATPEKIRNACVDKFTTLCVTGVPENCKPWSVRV

Take `CC(C)n1c(=S)[nH]c2cc3c(cc2c1=O)OCCO3`: the IC50 – broadly, the point on the concentration scale where inhibition reaches its midpoint – on Myeloperoxidase (read-out: IC50) is more than 20 µM; in data set [1] (read-out: IC50), 4.5 µM. For the same molecule, in data set [2], the Emax came out at 60%.

As for `CN(C)CCCn1c(=S)[nH]c2ccccc2c1=O`, the IC50 at Myeloperoxidase (read-out: IC50) stood at 1.3 µM; in data set [1] (read-out: IC50) it was 20 µM. In addition, the Emax in data set [2] is 20%.

Turning to `CN(C)CCCn1c(=S)[nH]c2c(Cl)cc(Cl)cc2c1=O`, the IC50 on Myeloperoxidase (read-out: IC50) was more than 20 µM; in data set [1], “Not Active”.

Take `CN(C)CCCCCCn1c(=S)[nH]c2ccc(F)cc2c1=O`: the IC50 is more than 20 µM at Myeloperoxidase (read-out: IC50) and 18 µM in data set [1] (read-out: IC50). The Emax in data set [2] amounted to 35%.

With `CN(C)CCCn1c(=O)[nH]c2ccccc2c1=O`, the IC50 entry (on Myeloperoxidase; in data set [1]) was “Not Active” throughout.

Take `CN(C)CCCn1c(=S)[nH]c2ccc(Cl)cc2c1=O.Cl`: the IC50 was 0.8 µM at Myeloperoxidase (read-out: IC50) and 15 µM in data set [1] (read-out: IC50). In addition, the kinetic solubility (as a rule, solubility judged after dilution from a stock solution rather than from solid) in data set [3] was found to be 90 µg/mL. Moreover, the Emax in data set [2] worked out at 71%. In addition, in the data set on Armoracia rusticana, the inhibition result is “inactive”.

For the molecule `O=C(Nn1c(=S)[nH]c2cc3c(cc2c1=O)OCCO3)c1ccc(C(F)(F)F)cc1`, the results for the IC50 (at Myeloperoxidase (read-out: IC50); in data set [1]) were 0.3 µM and “Not Active”, respectively.

As for `O=c1c2ccccc2[nH]c(=S)n1CCN1CCCCC1`, the figures for the IC50 (on Myeloperoxidase (read-out: IC50); in data set [1]) were 0.4 µM and “Not Active”, respectively.

Take `CN(C)CCCn1c(=S)[nH]c2ccc(F)cc2c1=O.Cl`: the figures for the IC50 (on Myeloperoxidase (read-out: IC50); in data set [1]) were 0.6 µM and “Not Active”, respectively.

As for `O=C(Nn1c(=S)[nH]c2ccc(F)cc2c1=O)c1cccc(F)c1`, the inhibition entry with Armoracia rusticana is “inactive”.

For `CN(C)CCCCn1c(=O)[nH]c2ccccc2c1=O`, the IC50 is 10 µM on Myeloperoxidase (read-out: IC50) and “Not Active” in data set [1].

For `CN(C)CCCCCn1c(=O)[nH]c2ccccc2c1=O`, the IC50 is 10 µM on Myeloperoxidase (read-out: IC50) and “Not Active” in data set [1].

Regarding `O=C(NO)c1ccccc1O`, the inhibition result in data set [4] was “Active”.

For `CCn1c(=S)[nH]c2ccc(F)cc2c1=O`, the 50% inhibitory concentration (IC50) on Myeloperoxidase (read-out: IC50) is 15 µM; in data set [1] it was “Not Active”.

On to `NNC(=O)c1ccc(N)cc1`, for which, in data set [5], the inhibition entry is “Active”.

As for `O=c1c2ccccc2[nH]c(=S)n1CCCCCO`, the IC50 at Myeloperoxidase (read-out: IC50) is more than 40 µM; in data set [1], “Not Active”.

With `CCN(CC)CCn1c(=S)[nH]c2ccccc2c1=O`, the figures for the IC50 (at Myeloperoxidase (read-out: IC50); in data set [1]) were 1.6 µM and “Not Active”, respectively.

Regarding `CN1CCN(CCCn2c(=S)[nH]c3ccccc3c2=O)CC1`, the IC50 on Myeloperoxidase (read-out: IC50) was 1.4 µM; in data set [1], “Not Active”.

With `CN(C)CCCn1c(=S)[nH]c2cc(Cl)ccc2c1=O`, the IC50 on Myeloperoxidase (read-out: IC50) worked out at 8 µM; in data set [1] (read-out: IC50), 4 µM. The Emax in data set [2] came to 50%.

On to `CN(C)CCCn1c(=S)[nH]c2cc(F)c(F)cc2c1=O.Cl`, for which the IC50 on Myeloperoxidase (read-out: IC50) is 1.2 µM; in data set [1] it was “Not Active”.

In the case of `CN(C)CCn1c(=S)[nH]c2ccccc2c1=O`, the results for the IC50 (on Myeloperoxidase (read-out: IC50); in data set [1]) were 1.7 µM and “Not Active”, respectively.
